This note sets out measurements from ChEMBL document CHEMBL4340542, “Design, synthesis and biological evaluation of 4-aniline-thieno[2,3-d]pyrimidine derivatives as MNK1 inhibitors against renal cell carcinoma and nasopharyngeal carcinoma” (Bioorg Med Chem, 2019).

Broadly, the IC50 is the concentration that gives 50% inhibition. Higher therefore signals a need for much substance.

The source made the active and inactive calls. The calls are words filed in the database; no cut-off is given here.

For test [1], the system named is 786-0. Briefly: Cytotoxicity against human 786-O cells assessed as decrease in cell viability incubated for 24 hrs by MTT assay. It is filed as functional, cell-based. An outline of the steps:
(§1)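 IC50 from an 8–10 point concentration gradient by MTT assay. Panel covers renal cell carcinoma and nasopharyngeal carcinoma lines. Values are mean ± SD, n = 3.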
On the technique in general: Tetrazolium dyes change colour on reduction, which living cells bring about.

Test [2] deals with CNE. Briefly: Cytotoxicity against human CNE1 cells assessed as decrease in cell viability incubated for 24 hrs by MTT assay. It is filed as functional, cell-based. The method in brief: as §1
Test [3] addresses MAP kinase-interacting serine/threonine-protein kinase 1 (Homo sapiens, UniProt Q9BUB5). Briefly: Inhibition of human MNK1 using CREBtide substrate by gamma-[32P]-ATP competitive inhibition assay. An outline of the steps:
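Run as the Eurofins KinaseProfiler radiometric assay, competitive with γ-[32P]-ATP. IC50 taken as the mean of independent experiments; the footnote gives two.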

For test [4], the species on record is Homo sapiens. Briefly: Cytotoxicity against human HNE1 cells assessed as decrease in cell viability incubated for 24 hrs by MTT assay. The class given is functional, cell-based. The method in brief: as §1
The test system of test [5] is CNE-2. Briefly: Cytotoxicity against human CNE2 cells assessed as decrease in cell viability incubated for 24 hrs by MTT assay. The class given is functional, cell-based. An outline of the steps: as §1
In test [6] the test system is CAKI-1. Briefly: Cytotoxicity against human Caki1 cells assessed as decrease in cell viability incubated for 24 hrs by MTT assay. It is filed as functional, cell-based. The method in brief:
as §1

The test system of test [7] is A498. Briefly: Cytotoxicity against human A498 cells assessed as decrease in cell viability incubated for 24 hrs by MTT assay. It is filed as functional, cell-based. An outline of the steps: as §1
The test system of test [8] is SUNE1. Briefly: Cytotoxicity against human SUNE1 cells assessed as decrease in cell viability incubated for 24 hrs by MTT assay. It is filed as functional, cell-based. An outline of the steps:
as §1

Chain of MAP kinase-interacting serine/threonine-protein kinase 1 (Q9BUB5 whole entry): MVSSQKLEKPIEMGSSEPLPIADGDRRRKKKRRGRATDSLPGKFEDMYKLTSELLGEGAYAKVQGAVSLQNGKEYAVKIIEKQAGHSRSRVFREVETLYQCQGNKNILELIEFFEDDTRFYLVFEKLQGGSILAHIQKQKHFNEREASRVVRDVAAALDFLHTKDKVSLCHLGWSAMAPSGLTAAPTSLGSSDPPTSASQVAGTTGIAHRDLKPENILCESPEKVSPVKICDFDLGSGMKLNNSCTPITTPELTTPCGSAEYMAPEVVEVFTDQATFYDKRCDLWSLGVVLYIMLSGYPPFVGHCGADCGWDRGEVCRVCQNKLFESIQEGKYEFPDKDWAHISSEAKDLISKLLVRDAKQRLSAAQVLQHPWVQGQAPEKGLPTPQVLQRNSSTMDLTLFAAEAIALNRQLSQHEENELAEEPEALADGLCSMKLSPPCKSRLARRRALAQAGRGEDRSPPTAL

For the compound `COc1ccc(S(=O)(=O)N2CCc3c(sc4ncnc(Nc5ccc(F)cc5F)c34)C2)cc1`, the result in test [1], in test [2], in test [4], in test [5], in test [6] and in test [7] was Active. Moreover, in test [8], the outcome was Active. Further, in test [3], the IC50 was found to be 0.83 µM. On to `COc1ccc(S(=O)(=O)N2CCc3c(sc4ncnc(Nc5ccc(Cl)cc5F)c34)C2)cc1`, for which the result in test [1], in test [2], in test [4], in test [5], in test [6] and in test [7] was Active. For the same compound, the result in test [8] was Active. The compound also showed an IC50 in test [3] of 1.15 µM.

`COc1ccc(S(=O)(=O)N2CCc3c(sc4ncnc(Nc5cccc(F)c5)c34)C2)cc1`: the IC50 in test [3] turned out to be 1.39 µM. On the same count and under the same terms, then `CN1CCc2c(sc3ncnc(Nc4ccc(Cl)cc4F)c23)C1`, with 1.85 µM; and `Clc1cccc(Nc2ncnc3sc4c(c23)CCCC4)c1`, with 2.43 µM; and `COc1ccc(S(=O)(=O)N2CCc3c(sc4ncnc(Nc5cccc(Cl)c5)c34)C2)cc1`, with 1.4 µM. The same measure, in the same setting: with `Fc1cc(Cl)ccc1Nc1ncnc2sc3c(c12)CCN(Cc1ccccc1)C3` the figure was 1.31 µM. `Cc1cccc(Nc2ncnc3sc4c(c23)CCN(C)C4)c1` displayed an IC50 in test [3] of 2.22 µM. This IC50 is about 1.7-fold higher than that of the compound before. As to `COc1ccc(S(=O)(=O)N2CCc3c(sc4ncnc(Nc5ccc(Br)cc5)c34)C2)cc1`, the outcome in test [1], in test [2], in test [4], in test [5], in test [6] and in test [7] was Active. The result in test [8] was Active. In test [3], the IC50 was found to be 1.07 µM. Regarding `COc1cccc(Nc2ncnc3sc4c(c23)CCN(S(=O)(=O)c2ccc(F)cc2F)C4)c1`, in test [3], the half-inhibitory concentration (IC50) came out at 1.88 µM. Still for that read-out and setting: with `Cc1cccc(Nc2ncnc3sc4c(c23)CCN(C(=O)OC(C)(C)C)C4)c1` the figure was 2.5 µM. On the same count and under the same terms, then `O=S(=O)(c1ccc(F)cc1F)N1CCc2c(sc3ncnc(Nc4ccc(Cl)cc4F)c23)C1`, with 1.54 µM. `Cc1cccc(Nc2ncnc3sc4c(c23)CCN(S(=O)(=O)c2ccc(F)cc2F)C4)c1` showed an IC50 in test [3] of 2.4 µM. On the same count and under the same terms, then `O=S(=O)(c1cccs1)N1CCc2c(sc3ncnc(Nc4ccc(Br)cc4)c23)C1`, with 1.39 µM. For `Fc1cccc(Nc2ncnc3sc4c(c23)CCCC4)c1`, the IC50 in test [3] worked out at 2.18 µM. As for `O=S(=O)(c1ccc(F)cc1F)N1CCc2c(sc3ncnc(Nc4cccc(F)c4)c23)C1`, the half-inhibitory concentration (IC50) in test [3] was determined as 2.02 µM. Consider `O=S(=O)(c1cccs1)N1CCc2c(sc3ncnc(Nc4ccc(F)cc4F)c23)C1`, for which, in test [3], the 50% inhibitory concentration (IC50) was 1.46 µM. This IC50 and that of the compound before are within 1.5-fold of each other. Still for that read-out and setting: then `COc1cc(F)ccc1Nc1ncnc2sc3c(c12)CCN(S(=O)(=O)c1ccc(F)cc1F)C3`, with 0.93 µM; and `Fc1ccc(Nc2ncnc3sc4c(c23)CCN(Cc2ccccc2)C4)c(F)c1`, with 1.1 µM. Still for that read-out and setting: then `CC(C)(C)OC(=O)N1CCc2c(sc3ncnc(Nc4ccc(Br)cc4)c23)C1`, with 1.81 µM; and `CN1CCc2c(sc3ncnc(Nc4ccc(Cl)cc4)c23)C1`, with 1.82 µM; and `O=S(=O)(c1cccs1)N1CCc2c(sc3ncnc(Nc4cccc(Cl)c4)c23)C1`, with 1.38 µM.

Turning to `Fc1ccc(Nc2ncnc3sc4c(c23)CCN(Cc2ccccc2)C4)c(Br)c1`, in test [3], the half-inhibitory concentration (IC50) was determined as 1.12 µM.

In the case of `CN1CCc2c(sc3ncnc(Nc4cccc(F)c4)c23)C1`, the 50% inhibitory concentration (IC50) in test [3] worked out at 2.04 µM. Same read-out and setting: then `O=S(=O)(c1cccs1)N1CCc2c(sc3ncnc(Nc4ccc(Cl)cc4F)c23)C1`, with 1.36 µM; and `CC(C)(C)OC(=O)N1CCc2c(sc3ncnc(Nc4ccc(F)cc4Br)c23)C1`, with 1.72 µM. In test [3], `O=S(=O)(c1ccc(F)cc1F)N1CCc2c(sc3ncnc(Nc4ccc(Br)cc4)c23)C1` displayed an IC50 of 1.73 µM. For the compound `Cc1cccc(Nc2ncnc3sc4c(c23)CCN(S(=O)(=O)c2cccs2)C4)c1`, the IC50 in test [3] amounted to 2.13 µM. For `Clc1cccc(Nc2ncnc3sc4c(c23)CCN(Cc2ccccc2)C4)c1`, the IC50 in test [3] was determined as 2.29 µM. `COc1ccc(S(=O)(=O)N2CCc3c(sc4ncnc(Nc5ccc(F)cc5Br)c34)C2)cc1`: the result in test [1], in test [2], in test [4], in test [5], in test [6] and in test [7] was Active. In addition, in test [8], the result was Active. In test [3], this compound came in with a 50% inhibitory concentration (IC50) of 1 µM. Consider `O=[N+]([O-])c1ccccc1S(=O)(=O)N1CCc2c(sc3ncnc(Nc4ccc(F)cc4Br)c23)C1`, for which, in test [3], the concentration for half-maximal inhibition (IC50) is 1.16 µM.

Turning to `O=S(=O)(c1ccc(F)cc1F)N1CCc2c(sc3ncnc(Nc4ccc(F)cc4Br)c23)C1`, the half-maximal inhibitory concentration (IC50) in test [3] stood at 1.28 µM. On the same count and under the same terms, with `Brc1ccc(Nc2ncnc3sc4c(c23)CCCC4)cc1` the figure was 1.51 µM; with `O=S(=O)(c1cccs1)N1CCc2c(sc3ncnc(Nc4ccc(F)cc4Br)c23)C1`, 0.97 µM; with `COc1cc(F)ccc1Nc1ncnc2sc3c(c12)CCN(S(=O)(=O)c1ccccc1[N+](=O)[O-])C3`, 1.1 µM. In test [3], `COc1cc(F)ccc1Nc1ncnc2sc3c(c12)CCN(S(=O)(=O)c1cccs1)C3` registered an IC50 of 0.94 µM. The IC50 values of the last two compounds are within 1.5-fold of each other.

`CN1CCc2c(sc3ncnc(Nc4cccc(Cl)c4)c23)C1` showed an IC50 in test [3] of 1.87 µM.

`O=[N+]([O-])c1ccccc1S(=O)(=O)N1CCc2c(sc3ncnc(Nc4ccc(Cl)cc4)c23)C1`: the half-inhibitory concentration (IC50) in test [3] was 1.65 µM. Compound `COc1ccc(S(=O)(=O)N2CCc3c(sc4ncnc(Nc5cccc(C)c5)c34)C2)cc1` came in with an IC50 in test [3] of 1.41 µM. This IC50 and that of the compound before are within 1.5-fold of each other.

On to `CN1CCc2c(sc3ncnc(Nc4ccc(F)cc4Br)c23)C1`, for which the half-maximal inhibitory concentration (IC50) in test [3] worked out at 1.47 µM. This IC50 and that of the compound before are within 1.5-fold of each other. In turn, `COc1cccc(Nc2ncnc3sc4c(c23)CCN(S(=O)(=O)c2ccccc2[N+](=O)[O-])C4)c1` had a half-maximal inhibitory concentration (IC50) in test [3] of 2.02 µM. The IC50 values of the last two compounds are within 1.5-fold of each other.

The compound `Cc1ccc(Nc2ncnc3sc4c(c23)CCN(S(=O)(=O)c2ccccc2[N+](=O)[O-])C4)c(Br)c1` registered an IC50 in test [3] of 1.65 µM. Still for that read-out and setting: with `COc1cccc(Nc2ncnc3sc4c(c23)CCN(C(=O)OC(C)(C)C)C4)c1` the figure was 1.95 µM; with `Cc1cccc(Nc2ncnc3sc4c(c23)CCN(S(=O)(=O)c2ccccc2[N+](=O)[O-])C4)c1`, 2.06 µM.

`O=S(=O)(c1ccc(F)cc1F)N1CCc2c(sc3ncnc(Nc4ccc(Cl)cc4)c23)C1` had an IC50 in test [3] of 1.5 µM. `COc1ccc(S(=O)(=O)N2CCc3c(sc4ncnc(Nc5ccc(Cl)cc5)c34)C2)cc1` gave an IC50 in test [3] of 1.22 µM.
